Here are results for one compound from ChEMBL document CHEMBL3085690, “Naturally occurring antimicrobial peptide OH-CATH30 selectively regulates the innate immune response to protect against sepsis” (J Med Chem, 2013).

The assay concerns the target Transcription factor p65 (Mus musculus) (UniProt Q04207). As to the kind of experiment: Activation of NFkappaB p65 in mouse BMDM assessed as phosphorylation at 10 ug/ml after 15 to 30 mins by Western blotting. A digest of the protocol: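 BMDMs came from mouse bone marrow cultured in RPMI 1640 with 10% FCS and 20% L929-conditioned medium. After treatment, lysates were run on 10% SDS−PAGE, transferred to PVDF, blocked with 5% BSA, and probed for phospho-p65. Detection used an HRP anti-rabbit IgG secondary and chemiluminescence.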

The source made the active and inactive calls. No cut-off for these calls is given here.

Sequence of Transcription factor p65 (Mus musculus) (Q04207 whole entry): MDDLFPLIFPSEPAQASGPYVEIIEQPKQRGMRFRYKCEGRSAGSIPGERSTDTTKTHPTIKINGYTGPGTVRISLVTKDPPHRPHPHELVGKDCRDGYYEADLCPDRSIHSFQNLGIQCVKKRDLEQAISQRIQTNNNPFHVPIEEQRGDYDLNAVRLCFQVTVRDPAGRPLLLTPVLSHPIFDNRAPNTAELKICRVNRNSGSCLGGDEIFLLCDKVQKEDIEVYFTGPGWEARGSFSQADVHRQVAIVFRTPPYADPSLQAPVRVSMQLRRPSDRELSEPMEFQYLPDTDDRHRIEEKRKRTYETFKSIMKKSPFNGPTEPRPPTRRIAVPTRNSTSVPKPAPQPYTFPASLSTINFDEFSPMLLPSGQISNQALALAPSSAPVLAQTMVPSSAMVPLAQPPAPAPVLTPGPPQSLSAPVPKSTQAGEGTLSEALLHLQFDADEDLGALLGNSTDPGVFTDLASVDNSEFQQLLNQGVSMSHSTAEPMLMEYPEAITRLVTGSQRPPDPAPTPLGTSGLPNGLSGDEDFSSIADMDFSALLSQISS

On to `CC[C@H](C)[C@H](NC(=O)[C@H](CCCCN)NC(=O)[C@H](CCC(=O)O)NC(=O)[C@H](CCCCN)NC(=O)[C@H](CO)NC(=O)[C@H](CCCCN)NC(=O)[C@H](CCCNC(=N)N)NC(=O)[C@H](Cc1ccccc1)NC(=O)[C@H](Cc1ccccc1)NC(=O)[C@H](CC(=O)O)NC(=O)CNC(=O)[C@H](CC(C)C)NC(=O)[C@@H](N)CC(C)C)C(=O)NCC(=O)N[C@@H](CCCCN)C(=O)N[C@@H](CCC(=O)O)C(=O)N[C@@H](Cc1ccccc1)C(=O)N[C@@H](CCCCN)C(=O)N[C@@H](CCCNC(=N)N)C(=O)N[C@H](C(=O)N[C@H](C(=O)N[C@@H](CCC(N)=O)C(=O)N[C@@H](CCCNC(=N)N)C(=O)N[C@H](C(=O)N[C@@H](CCCCN)C(=O)N[C@@H](CC(=O)O)C(=O)N[C@@H](Cc1ccccc1)C(=O)N[C@@H](CC(C)C)C(=O)N[C@@H](CCCNC(=N)N)C(=O)N[C@@H](CC(N)=O)C(=O)N[C@@H](CC(C)C)C(=O)N[C@H](C(=O)N1CCC[C@H]1C(=O)N[C@@H](CCCNC(=N)N)C(=O)N[C@H](C(=O)N[C@@H](CCC(=O)O)C(=O)N[C@@H](CO)C(=O)O)[C@@H](C)O)C(C)C)[C@@H](C)CC)C(C)C)[C@@H](C)CC`, for which the result was Active.
